Measurements: ChEMBL document CHEMBL1154087, “Novel orally active NPY Y5 receptor antagonists: Synthesis and structure-activity relationship of spiroindoline class compounds” (Bioorg Med Chem, 2009)
Calls of active or inactive are those of the source. The calls are words filed in the database; no cut-off is given here.

What was measured:
[1] = target: T1, Neuropeptide Y receptor type 5 (Homo sapiens, UniProt Q15761); assay: Binding affinity to human neuropeptide Y5 receptor
T1 sequence (Q15761 whole entry): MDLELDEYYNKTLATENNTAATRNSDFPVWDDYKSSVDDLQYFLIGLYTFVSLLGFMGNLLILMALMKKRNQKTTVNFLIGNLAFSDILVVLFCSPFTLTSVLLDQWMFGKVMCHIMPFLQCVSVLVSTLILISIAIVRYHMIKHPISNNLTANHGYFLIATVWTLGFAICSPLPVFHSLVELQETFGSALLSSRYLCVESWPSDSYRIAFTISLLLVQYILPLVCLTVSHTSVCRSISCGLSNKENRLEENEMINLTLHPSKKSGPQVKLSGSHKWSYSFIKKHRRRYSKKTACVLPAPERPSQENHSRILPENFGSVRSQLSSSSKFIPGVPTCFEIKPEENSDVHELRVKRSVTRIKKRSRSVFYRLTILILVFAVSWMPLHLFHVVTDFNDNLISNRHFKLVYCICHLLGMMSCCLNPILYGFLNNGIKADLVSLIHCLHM

[2] = Total clearance in Sprague-Dawley rat at 10 mg/kg, po and 3 mg/kg, iv; type: ADME, organism-based; details: in vivo
Method in brief: (§1)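 Sprague-Dawley rats (n = 2) given 3 mpk iv and 10 mpk po. Plasma sampled at 5 min, 1 h and 4 h after iv dosing and at 0.5 h, 1 h and 2 h after po dosing. F, CL_tot, AUC and other PK parameters calculated by the trapezoidal method.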

[3] = Cmax in Sprague-Dawley rat at 10 mg/kg, po and 3 mg/kg, iv; type: ADME, organism-based; details: in vivo; method in brief: as §1
[4] = Tmax in Sprague-Dawley rat at 10 mg/kg, po and 3 mg/kg, iv; type: ADME, organism-based; details: in vivo; method in brief: as §1
[5] = AUC in Sprague-Dawley rat at 10 mg/kg, po and 3 mg/kg, iv; type: ADME, organism-based; details: plasma; method in brief: as §1
[6] = system: Rattus norvegicus; assay: Suppression of Y5 agonist bovine pancreatic peptide-induced food intake in po dosed Sprague-Dawley rat assessed as minimum effective dose treated 1 hr before peptide administration measured after 2 hrs; type: functional
Method in brief: (§2)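 bPP (5 µg) given ICV to SD rats in 10 µL of 10 mM PBS containing 0.05% BSA. Compound suspended in 0.5% methylcellulose in distilled water and given orally (5 mL/kg) 1 h before bPP. Cumulative food intake recorded over 0–2 h; n = 7 or more. MED is the lowest dose with a statistically significant reduction versus vehicle (P < 0.05 or P < 0.01).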

[7] = system: Mus musculus; assay: Reduction in body weight in diet-induced obese C57BL/6J mouse at 100 mg/kg, po; type: functional, organism-based; design: dose 100 mg/kg
[8] = Oral bioavailability in Sprague-Dawley rat at 10 mg/kg; type: ADME, organism-based; details: in vivo; method in brief: as §1
[9] = Ratio of drug level in brain to plasma in Sprague-Dawley rat at 3 mg/kg, iv after 10 mins; type: ADME, organism-based; design: dose 3 mg/kg, route intravenous
Method in brief: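 Rats (n = 2) dosed iv at 3 mpk. Brain and plasma concentrations taken 10 min after dosing, and brain penetration expressed as the brain/plasma ratio.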

[10] = Lipophilicity, calculated log D at pH 7.4
[11] = system: Brain; assay: Drug level in Sprague-Dawley rat brain at 10 mg/kg, po after 2 hrs; type: ADME, organism-based; design: dose 10 mg/kg, route oral; details: in vivo
Method in brief: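 SD rats dosed orally at 10 mg/kg. Brain concentration measured 2 h after dosing and expressed as nmol/g.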

[12] = system: Mus musculus; assay: Reduction in body weight in diet-induced obese C57BL/6J mouse at 30 mg/kg, po after 13 days; type: functional, organism-based; design: dose 30 mg/kg
[13] = system: Rattus norvegicus; assay: Suppression of Y5 agonist bovine pancreatic peptide-induced food intake in Sprague-Dawley rat at 1 mg/kg, po treated 1 hr before peptide administration measured after 2 hrs; type: functional; method in brief: as §2
[14] = system: Rattus norvegicus; assay: Suppression of Y5 agonist bovine pancreatic peptide-induced food intake in Sprague-Dawley rat at 3 mg/kg, po treated 1 hr before peptide administration measured after 2 hrs; type: functional; method in brief: as §2
[15] = system: Rattus norvegicus; assay: Suppression of Y5 agonist bovine pancreatic peptide-induced food intake in Sprague-Dawley rat at 10 mg/kg, po treated 1 hr before peptide administration measured after 2 hrs; type: functional; method in brief: as §2
[16] = system: Mus musculus; assay: Reduction in cumulative food intake in diet-induced obese C57BL/6J mouse at 30 mg/kg, po after 13 days relative to control; type: functional; design: scale not given: the % may be the effect or the level left
[17] = species: Mus musculus; assay: Reduction in body weight in Y5 receptor knock-out diet-induced obese C57BL/6J mouse; type: functional, organism-based

Row | IC50 [1] [nM] | Compound | MED [6] [mg/kg] | further results
1 | 5 | CS(=O)(=O)N1CC2(CCN(C(=O)Nc3nc4cc(Cl)ccc4o3)CC2)c2ccccc21 | – | –
2 | 6.1 | CS(=O)(=O)N1CC2(CCN(C(=O)Nc3ccc4ccccc4n3)CC2)c2ccccc21 | – | –
3 | – | CS(=O)(=O)N1CC2(CCN(C(=O)Nc3ccc(-c4ccncc4)cc3)CC2)c2ccccc21 | 10 | clearance [2]: 17.8 mL/min/kg; Cmax [3]: 5.5 µM; Tmax [4]: 1 h; AUC [5]: 10.8 µM·h; Activity [7]: inactive
4 | – | CS(=O)(=O)N1CC2(CCN(C(=O)Nc3ccc(-c4cccnc4)cc3)CC2)c2ccccc21 | 100 | clearance [2]: 13.3 mL/min/kg; Cmax [3]: 4.7 µM; Tmax [4]: 1 h; AUC [5]: 12.7 µM·h
5 | 2.4 | CS(=O)(=O)N1CC2(CCN(C(=O)Nc3ccc(-c4nccs4)cc3)CC2)c2ccccc21 | – | –
6 | 3.2 | CS(=O)(=O)N1CC2(CCN(C(=O)Nc3ccc(-n4cccn4)cc3)CC2)c2ccccc21 | – | –
7 | 11 | CS(=O)(=O)N1CC2(CCN(C(=O)Nc3ccc(Cl)nc3)CC2)c2ccccc21 | – | –
8 | 7.1 | CS(=O)(=O)N1CC2(CCN(C(=O)Nc3ccc(Cl)cn3)CC2)c2ccccc21 | – | –
9 | 3.4 | CCS(=O)(=O)N1CC2(CCN(C(=O)Nc3cn(-c4ccccc4)cn3)CC2)c2ccccc21 | 3 | bioavailability [8]: 37%; clearance [2]: 2.5 mL/min/kg; AUC [5]: 58.9 µM·h; Kp at 10 min [9]: 0.22; Activity [6]: Dose-dependent effect; Drug uptake [11]: 0.64 nmol/g; Activity [12]: Active; inhibition in vivo at 1 mg/kg [13]: 34%; inhibition in vivo at 3 mg/kg [14]: 45%; inhibition in vivo at 10 mg/kg [15]: 57%; Activity [16]: 8.8%; Activity [17]: inactive
10 | 2.4 | CS(=O)(=O)N1CC2(CCN(C(=O)Nc3cn(-c4ccccc4)cn3)CC2)c2ccccc21 | > 30 | bioavailability [8]: 27%; clearance [2]: 3.9 mL/min/kg; AUC [5]: 25.3 µM·h; Kp at 10 min [9]: 0.1; logD [10]: 2.15
11 | 8.9 | COc1cccc2sc(NC(=O)N3CCC4(CC3)CN(S(C)(=O)=O)c3ccccc34)nc12 | – | –
12 | – | CS(=O)(=O)N1CC2(CCN(C(=O)Nc3ccc(-c4ccccn4)cc3)CC2)c2ccccc21 | > 100 | clearance [2]: 24.4 mL/min/kg; Cmax [3]: 0.6 µM; Tmax [4]: 0.25 h; AUC [5]: 1.8 µM·h; Kp at 10 min [9]: 0.22
13 | 2 | CCS(=O)(=O)N1CC2(CCN(C(=O)Nc3cn(-c4cccc(OC)c4)cn3)CC2)c2ccccc21 | 10 | bioavailability [8]: 50.1%; Kp at 10 min [9]: 0.11
14 | 2.5 | CS(=O)(=O)N1CC2(CCN(C(=O)Nc3ccc4ncccc4c3)CC2)c2ccccc21 | > 30 | bioavailability [8]: 24%; Kp at 10 min [9]: 0.03; logD [10]: 2.74
15 | 41 | CS(=O)(=O)N1CC2(CCN(C(=O)Nc3ccc(-n4nccn4)cc3)CC2)c2ccccc21 | – | –
16 | 4.2 | CS(=O)(=O)N1CC2(CCN(C(=O)Nc3ccc(-c4ccco4)cc3)CC2)c2ccccc21 | – | –

Row | IC50 [1] [nM] | Compound | MED [6] [mg/kg] | further results
17 | 1.4 | CS(=O)(=O)N1CC2(CCN(C(=O)Nc3cc(-c4ccccc4)n[nH]3)CC2)c2ccccc21 | > 30 | bioavailability [8]: 13%; Kp at 10 min [9]: 0.02; logD [10]: 3.08
18 | 3 | CCS(=O)(=O)N1CC2(CCN(C(=O)Nc3cn(-c4cccc(F)c4)cn3)CC2)c2ccccc21 | 30 | bioavailability [8]: 23%; Kp at 10 min [9]: 0.18
19 | 4.9 | CCS(=O)(=O)N1CC2(CCN(C(=O)Nc3cn(-c4ccccc4OC)cn3)CC2)c2ccccc21 | > 30 | –
20 | 1.8 | CS(=O)(=O)N1CC2(CCN(C(=O)Nc3cn(-c4cccc(F)c4)cn3)CC2)c2ccccc21 | > 30 | –
21 | 5.4 | CS(=O)(=O)N1CC2(CCN(C(=O)Nc3cnc4ccccc4c3)CC2)c2ccccc21 | – | –
22 | > 1000 | CS(=O)(=O)N1CC2(CCN(C(=O)Nc3cccnc3)CC2)c2ccccc21 | – | –
23 | 0.68 | CS(=O)(=O)N1CC2(CCN(C(=O)Nc3ccc(C(=O)c4ccccc4)cc3)CC2)c2ccccc21 | – | –
24 | 2.6 | CS(=O)(=O)N1CC2(CCN(C(=O)Nc3ccc(Oc4ccccc4)cc3)CC2)c2ccccc21 | – | –
25 | 3.3 | CCS(=O)(=O)N1CC2(CCN(C(=O)Nc3cn(-c4ccccc4F)cn3)CC2)c2ccccc21 | 3 | bioavailability [8]: 23%; Kp at 10 min [9]: 0.25
26 | 2.2 | CS(=O)(=O)N1CC2(CCN(C(=O)Nc3ncc(-c4ccccc4)s3)CC2)c2ccccc21 | – | –
27 | 9 | Cn1ccnc1-c1ccc(NC(=O)N2CCC3(CC2)CN(S(C)(=O)=O)c2ccccc23)cc1 | – | –
28 | 4.1 | CCS(=O)(=O)N1CC2(CCN(C(=O)Nc3cn(-c4ccc(F)cc4)cn3)CC2)c2ccccc21 | > 30 | –
29 | 2.8 | CS(=O)(=O)N1CC2(CCN(C(=O)Nc3ccc(-c4cscn4)cc3)CC2)c2ccccc21 | – | –
30 | 3.4 | CS(=O)(=O)N1CC2(CCN(C(=O)Nc3nnc(-c4ccccc4)s3)CC2)c2ccccc21 | – | –
31 | 3.2 | CCS(=O)(=O)N1CC2(CCN(C(=O)Nc3cn(-c4ccc(OC)cc4)cn3)CC2)c2ccccc21 | – | –
32 | 3.9 | CS(=O)(=O)N1CC2(CCN(C(=O)Nc3cn(-c4ccccc4F)cn3)CC2)c2ccccc21 | > 30 | –

Row | Compound | IC50 [1] [nM] | MED [6] [mg/kg] | further results
33 | CS(=O)(=O)N1CC2(CCN(C(=O)Nc3cc(-c4ccccc4)no3)CC2)c2ccccc21 | 1.3 | > 30 | bioavailability [8]: 23%; Kp at 10 min [9]: 0.22; logD [10]: 2.53
34 | CC(=O)c1ccc(NC(=O)N2CCC3(CC2)CN(S(C)(=O)=O)c2ccccc23)cc1 | 2.7 | – | –
